Laboratory results: ChEMBL document CHEMBL1649139, “A novel gene, erm(41), confers inducible macrolide resistance to clinical isolates of Mycobacterium abscessus but is absent from Mycobacterium chelonae” (2009)
Values after ≈ are worked out from the molar mass of the structure shown.

Columns and labels:
Format in all cases: functional
[1] = test system: Mycobacteroides abscessus; experiment: Antimicrobial activity against Mycobacterium abscessus isolate MC879 at day 3 by broth microdilution method; details: isolate MC879, 72 h
Summary of the method: (§1)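 Clarithromycin MIC by broth microdilution following CLSI guidelines. Organisms were preincubated […], for 3 days before the assay. This allowed at least two generations, judged by the rise in turbidity. The MIC was read at the stated day, with incubation extended from day 3 to as long as 14 days.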

[2] = test system: Mycobacteroides abscessus; experiment: Antimicrobial activity against Mycobacterium abscessus isolate MC879-2 at day 7 preincubated with 0.1 ug/ml for 3 days by broth microdilution method
[3] = test system: Mycobacteroides abscessus; experiment: Antimicrobial activity against Mycobacterium abscessus isolate MAB30 at day 14 preincubated with 0.1 ug/ml for 3 days by broth microdilution method
Summary of the method: (§2)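 Clarithromycin MIC by CLSI-conforming broth microdilution. Before testing, cultures were preincubated for 3 days, either in medium alone or in clarithromycin or erythromycin (tested range 0.01–1 μg/ml). Preincubation ran for at least two generations, judged by turbidity increase. Plates were read on day 3 and on extended incubation at days 5 to 14.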

[4] = test system: Mycobacteroides abscessus; experiment: Antimicrobial activity against Mycobacterium abscessus isolate MC720 at day 9 by broth microdilution method; details: isolate MC720, 216 h
Summary of the method: (§3)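 Clarithromycin MIC by broth microdilution following CLSI guidelines. Before testing, organisms were preincubated for 3 days in medium alone or in clarithromycin or erythromycin (0.01–1 μg/ml), long enough for at least two generations judged by turbidity increase. MICs were read on day 3 and again on extended incubation out to day 14.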

[5] = test system: Mycobacteroides abscessus; experiment: Antimicrobial activity against Mycobacterium abscessus isolate MC879-2 at day 14 by broth microdilution method; details: isolate MC879-2, 336 h
[6] = test system: Mycobacteroides abscessus; experiment: Antimicrobial activity against Mycobacterium abscessus isolate MC958 at day 3 preincubated with 0.1 ug/ml erythromycin for 3 days by broth microdilution method
Summary of the method: (§4)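 To test inducible resistance, cultures were preincubated for 3 days in clarithromycin or erythromycin, within 0.01–1 μg/ml. The period was set so cultures passed at least two generations, judged by turbidity increase. Clarithromycin MIC was then determined by CLSI-conforming broth microdilution and read on the stated day, from day 3 up to 14.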

[7] = test system: Mycobacteroides abscessus; experiment: Antimicrobial activity against Mycobacterium abscessus isolate MC719 at day 14 by broth microdilution method; details: isolate MC719, 336 h; summary of the method: as §3
[8] = test system: Mycobacteroides abscessus; experiment: Antimicrobial activity against Mycobacterium abscessus isolate MAB30 at day 5 by broth microdilution method; details: isolate MAB30, 120 h; summary of the method: as §2
[9] = test system: Mycobacteroides abscessus; experiment: Antimicrobial activity against Mycobacterium abscessus isolate MC958 at day 9 by broth microdilution method; details: isolate MC958, 216 h
[10] = test system: Mycobacteroides abscessus; experiment: Antimicrobial activity against Mycobacterium abscessus isolate MC879 at day 5 by broth microdilution method; details: isolate MC879, 120 h; summary of the method: as §1
[11] = test system: Mycobacteroides abscessus; experiment: Antimicrobial activity against Mycobacterium abscessus isolate MC719 at day 7 by broth microdilution method; details: isolate MC719, 168 h
Summary of the method: (§5)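 Clinical M. abscessus isolates were preincubated for 3 days, either in medium alone or in clarithromycin or erythromycin at 0.01 to 1 μg/ml, allowing at least two generations of growth judged by turbidity. The clarithromycin MIC was then determined by CLSI-conforming broth microdilution, with plates read on day 3 and on extended incubation (days 5 to 14).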

[12] = test system: Mycobacteroides abscessus; experiment: Antimicrobial activity against Mycobacterium abscessus isolate MC958 at day 14 preincubated with 0.1 ug/ml erythromycin for 3 days by broth microdilution method; summary of the method: as §4
[13] = test system: Mycobacteroides abscessus; experiment: Antimicrobial activity against Mycobacterium abscessus isolate MC720 at day 5 preincubated with 0.1 ug/ml erythromycin for 3 days by broth microdilution method; summary of the method: as §5
[14] = test system: Mycobacteroides abscessus; experiment: Antimicrobial activity against Mycobacterium abscessus isolate MAB30 at day 7 preincubated with 0.1 ug/ml for 3 days by broth microdilution method; summary of the method: as §2
[15] = test system: Mycolicibacterium smegmatis; experiment: Antimicrobial activity against Mycobacterium smegmatis transformed with erm allele Mycobacterium abscessus isolate MC1082 preincubated with 2 ug/ml erythromycin for 20 to 24 hrs by broth microdilution method
[16] = test system: Mycobacteroides abscessus; experiment: Antimicrobial activity against Mycobacterium abscessus isolate MC1082 at day 5 preincubated with 0.1 ug/ml for 3 days by broth microdilution method; summary of the method: as §2
[17] = test system: Mycobacteroides abscessus; experiment: Antimicrobial activity against Mycobacterium abscessus isolate MC724 at day 14 by broth microdilution method; details: isolate MC724, 336 h; summary of the method: as §3
[18] = test system: Mycobacteroides abscessus; experiment: Antimicrobial activity against Mycobacterium abscessus isolate MC719 at day 3 preincubated with 0.1 ug/ml for 3 days by broth microdilution method; summary of the method: as §3
[19] = test system: Mycobacteroides abscessus; experiment: Antimicrobial activity against Mycobacterium abscessus isolate MC1448 at day 14 preincubated with 0.1 ug/ml erythromycin for 3 days by broth microdilution method; summary of the method: as §2
[20] = test system: Mycobacteroides abscessus; experiment: Antimicrobial activity against Mycobacterium abscessus isolate MAB30 at day 3 by broth microdilution method; details: isolate MAB30, 72 h; summary of the method: as §2
[21] = test system: Mycobacteroides abscessus; experiment: Antimicrobial activity against Mycobacterium abscessus isolate MC879-2 at day 7 by broth microdilution method; details: isolate MC879-2, 168 h
[22] = test system: Mycobacteroides abscessus; experiment: Antimicrobial activity against Mycobacterium abscessus isolate MC719 at day 3 preincubated with 0.1 ug/ml erythromycin for 3 days by broth microdilution method; summary of the method: as §3
[23] = test system: Mycolicibacterium smegmatis; experiment: Antimicrobial activity against Mycobacterium smegmatis transformed with erm allele Mycobacterium abscessus isolate MC719 by broth microdilution method
[24] = test system: Mycobacteroides abscessus; experiment: Antimicrobial activity against Mycobacterium abscessus isolate MC879 at day 3 preincubated with 0.1 ug/ml for 3 days by broth microdilution method; summary of the method: as §4
[25] = test system: Mycobacteroides abscessus; experiment: Antimicrobial activity against Mycobacterium abscessus isolate MC958 at day 3 by broth microdilution method; details: isolate MC958, 72 h; summary of the method: as §1
[26] = test system: Mycobacteroides abscessus; experiment: Antimicrobial activity against Mycobacterium abscessus isolate MC1448 at day 5 by broth microdilution method; details: isolate MC1448, 120 h; summary of the method: as §3
[27] = test system: Mycobacteroides abscessus; experiment: Antimicrobial activity against Mycobacterium abscessus isolate MC879 on day 10 by broth microdilution method; details: isolate MC879, 240 h
[28] = test system: Mycobacteroides abscessus; experiment: Antimicrobial activity against Mycobacterium abscessus isolate MC1082 at day 3 by broth microdilution method; details: isolate MC1082, 72 h; summary of the method: as §2
[29] = test system: Mycobacteroides abscessus; experiment: Antimicrobial activity against Mycobacterium abscessus isolate MC958 at day 14 preincubated with 0.1 ug/ml for 3 days by broth microdilution method; summary of the method: as §4
[30] = test system: Mycobacteroides abscessus; experiment: Antimicrobial activity against Mycobacterium abscessus isolate MC958 at day 14 by broth microdilution method; details: isolate MC958, 336 h; summary of the method: as §1
[31] = test system: Mycobacteroides abscessus; experiment: Antimicrobial activity against Mycobacterium abscessus isolate MC1028 at day 5 preincubated with 0.1 ug/ml erythromycin for 3 days by broth microdilution method; summary of the method: as §2
[32] = test system: Mycobacteroides abscessus; experiment: Antimicrobial activity against Mycobacterium abscessus isolate MC723 at day 5 preincubated with 0.1 ug/ml for 3 days by broth microdilution method; summary of the method: as §5
[33] = test system: Mycobacteroides abscessus; experiment: Antimicrobial activity against Mycobacterium abscessus isolate MC958 at day 9 preincubated with 0.1 ug/ml for 3 days by broth microdilution method
[34] = test system: Mycobacteroides abscessus; experiment: Antimicrobial activity against Mycobacterium abscessus isolate MC1028 at day 9 preincubated with 0.1 ug/ml erythromycin for 3 days by broth microdilution method; summary of the method: as §2
[35] = test system: Mycolicibacterium smegmatis; experiment: Antimicrobial activity against Mycobacterium smegmatis transformed with erm allele Mycobacterium abscessus isolate MAB30 preincubated with 2 ug/ml erythromycin for 20 to 24 hrs by broth microdilution method
[36] = test system: Mycolicibacterium smegmatis; experiment: Antimicrobial activity against Mycobacterium smegmatis transformed with erm allele Mycobacterium abscessus isolate MC720 preincubated with 2 ug/ml erythromycin for 20 to 24 hrs by broth microdilution method

Compound: CC[C@H]1OC(=O)[C@H](C)[C@@H](O[C@H]2C[C@@](C)(OC)[C@@H](O)[C@H](C)O2)[C@H](C)[C@@H](O[C@@H]2O[C@H](C)C[C@H](N(C)C)[C@H]2O)[C@](C)(OC)C[C@@H](C)C(=O)[C@H](C)[C@@H](O)[C@]1(C)O [CLARITHROMYCIN]
- MIC [1]: ≤ 0.5 µg/mL
- MIC [2]: > 32 µg/mL
- MIC [3]: ≤ 0.5 µg/mL
- MIC [4]: > 32 µg/mL
- MIC [5]: > 32 µg/mL
- MIC [6]: ≤ 0.5 µg/mL
- MIC [7]: > 32 µg/mL
- MIC [8]: ≤ 0.5 µg/mL
- MIC [9]: > 32 µg/mL
- MIC [10]: 1 µg/mL (≈ 1.34 µM)
- MIC [11]: 8 µg/mL (≈ 10.7 µM)
- MIC [12]: > 32 µg/mL
- MIC [13]: 4 µg/mL
- MIC [14]: ≤ 0.5 µg/mL
- MIC [15]: ≤ 0.5 µg/mL
- MIC [16]: ≤ 0.5 µg/mL
- MIC [17]: > 32 µg/mL
- MIC [18]: ≤ 0.5 µg/mL
- MIC [19]: > 32 µg/mL
- MIC [20]: ≤ 0.5 µg/mL
- MIC [21]: > 32 µg/mL
- MIC [22]: ≤ 0.5 µg/mL
- MIC [23]: 2 µg/mL (≈ 2.67 µM)
- MIC [24]: ≤ 0.5 µg/mL
- MIC [25]: ≤ 0.5 µg/mL
- MIC [26]: > 32 µg/mL
- MIC [27]: 32 µg/mL (≈ 42.8 µM)
- MIC [28]: ≤ 0.5 µg/mL
- MIC [29]: > 32 µg/mL
- MIC [30]: > 32 µg/mL
- MIC [31]: ≤ 0.5 µg/mL
- MIC [32]: 4 µg/mL (≈ 5.35 µM)
- MIC [33]: > 32 µg/mL
- MIC [34]: ≤ 0.5 µg/mL
- MIC [35]: ≤ 0.5 µg/mL
- MIC [36]: 16 µg/mL
